# Results: ChEMBL document CHEMBL4118256, “Second Generation of Mannich Base-Type Derivatives with in Vivo Activity against Trypanosoma cruzi” (J Med Chem, 2018)
# Columns and labels:
# [1] = tested on: Trypanosoma cruzi; test: Trypanocidal activity against Trypanosoma cruzi MHOM/Pe/2011/Arequipa DTU 5 epimastigotes after 48 hrs by resazurin dye based assay; assay type: functional, organism-based; settings: MHOM/Pe/2011/Arequipa DTU 5, 48 h
# Method in brief: (§1)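 Exponential-phase epimastigotes were seeded at 5×10^5 mL^-1 with compounds at 100–0.2 µM (DMSO 0.01% v/v) at 28 °C. After 48 h, resazurin was added for another 24 h. SDS was then added and absorbance read at 570 and 600 nm.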
# [2] = tested on: Trypanosoma cruzi; test: Trypanocidal activity against Trypanosoma cruzi IRHOD/CO/2008/SN3 DTU 1 epimastigotes after 48 hrs by resazurin dye based assay; assay type: functional, organism-based; settings: IRHOD/CO/2008/SN3 DTU 1, 48 h; method in brief: as §1
# [3] = tested on: Trypanosoma cruzi; test: Trypanocidal activity against Trypanosoma cruzi TINF/CH/1956/Tulahuen DTU 6 epimastigotes after 48 hrs by resazurin dye based assay; assay type: functional, organism-based; settings: TINF/CH/1956/Tulahuen DTU 6, 48 h; method in brief: as §1
# [4] = tested on: Vero; test: Cytotoxicity against African green monkey Vero cells assessed as reduction in cell viability after 72 hrs by resazurin dye based assay; settings: Chlorocebus sabaeus
# Method in brief: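 Vero monkey kidney cells grown at 37 °C, 5 % CO2, in RPMI with 10 % heat-inactivated FBS. Seeded at 1.25 × 10^4 mL-1 with compound at 1000 to 1 µM (DMSO 0.01 % v/v). After 48 h, resazurin added for a further 24 h, then SDS. Absorbance read at 570/600 nm. IC50 from triplicates in four separate determinations.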
# [5] = Selectivity index, ratio of IC50 for African green monkey Vero cells to IC50 for Trypanosoma cruzi MHOM/Pe/2011/Arequipa DTU 5 epimastigotes; assay type: toxicity; settings: read-out: Ratio IC50
# Method in brief: (§2)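 SI is Vero IC50 divided by the IC50 for the stated parasite form. For Vero cytotoxicity, cells were seeded at 1.25×10^4 mL^-1 with compounds at 1000–1 µM, incubated 48 h, then given resazurin for a further 24 h (72 h total), with absorbance read at 570/600 nm. Triplicate, four determinations.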
# [6] = Selectivity index, ratio of IC50 for African green monkey Vero cells to IC50 for Trypanosoma cruzi IRHOD/CO/2008/SN3 DTU 1 epimastigotes; assay type: toxicity; settings: read-out: Ratio IC50; method in brief: as §2
# [7] = Selectivity index, ratio of IC50 for African green monkey Vero cells to IC50 for Trypanosoma cruzi TINF/CH/1956/Tulahuen DTU 6 epimastigotes; assay type: toxicity; settings: read-out: Ratio IC50; method in brief: as §2
# [8] = tested on: Trypanosoma cruzi; test: Trypanocidal activity against Trypanosoma cruzi TINF/CH/1956/Tulahuen DTU 6 amastigotes infected in African green monkey Vero cells after 72 hrs by Giemsa-staining based microscopic assay; assay type: functional, organism-based; settings: TINF/CH/1956/Tulahuen DTU 6, Vero
# Method in brief: (§3)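 Vero cells were seeded at 1×10^4/well on coverslips. After 24 h they were infected with culture-derived trypomastigotes (MOI 1:10, 24 h), then washed. Compounds were added at 100–0.2 µM (DMSO 0.01% v/v) for 72 h at 37 °C, 5% CO2. Slides were methanol-fixed and Giemsa-stained; amastigotes and infected cells were counted over 500 host cells. IC50 was derived by curve fitting; triplicate wells, four separate determinations.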
# [9] = tested on: Trypanosoma cruzi; test: Trypanocidal activity against Trypanosoma cruzi TINF/CH/1956/Tulahuen DTU 6 trypamastigotes derived from infected Balb/c albino mouse after 24 hrs by resazurin dye based assay; assay type: functional, organism-based; settings: TINF/CH/1956/Tulahuen DTU 6, 24 h
# Method in brief: (§4)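 Bloodstream trypomastigotes taken from mice at peak parasitaemia were seeded at 2×10^6 mL^-1 in RPMI with 10% FBS. Compounds were added at 50–0.2 µM and incubated 24 h at 37 °C, 5% CO2, then with resazurin for 4 h. SDS was added and absorbance read at 570/600 nm. IC50 was fitted; triplicate, four separate determinations.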
# [10] = Selectivity index, ratio of IC50 for African green monkey Vero cells to IC50 for Trypanosoma cruzi TINF/CH/1956/Tulahuen DTU 6 amastigotes infected in African green monkey Vero cells; assay type: toxicity; settings: read-out: Ratio IC50; method in brief: as §2
# [11] = Selectivity index, ratio of IC50 for African green monkey Vero cells to IC50 for Trypanosoma cruzi TINF/CH/1956/Tulahuen DTU 6 trypamastigotes derived from infected Balb/c albino mouse; assay type: toxicity; settings: read-out: Ratio IC50; method in brief: as §2
# [12] = tested on: Trypanosoma cruzi; test: Trypanocidal activity against Trypanosoma cruzi MHOM/Pe/2011/Arequipa DTU 5 amastigotes infected in African green monkey Vero cells after 72 hrs by Giemsa-staining based microscopic assay; assay type: functional, organism-based; settings: MHOM/Pe/2011/Arequipa DTU 5, Vero; method in brief: as §3
# [13] = tested on: Trypanosoma cruzi; test: Trypanocidal activity against Trypanosoma cruzi MHOM/Pe/2011/Arequipa DTU 5 trypamastigotes derived from infected Balb/c albino mouse after 24 hrs by resazurin dye based assay; assay type: functional, organism-based; settings: MHOM/Pe/2011/Arequipa DTU 5, 24 h; method in brief: as §4
# [14] = tested on: Trypanosoma cruzi; test: Trypanocidal activity against Trypanosoma cruzi IRHOD/CO/2008/SN3 DTU 1 amastigotes infected in African green monkey Vero cells after 72 hrs by Giemsa-staining based microscopic assay; assay type: functional, organism-based; settings: IRHOD/CO/2008/SN3 DTU 1, Vero; method in brief: as §3
# [15] = tested on: Trypanosoma cruzi; test: Trypanocidal activity against Trypanosoma cruzi IRHOD/CO/2008/SN3 DTU 1 trypamastigotes derived from infected Balb/c albino mouse after 24 hrs by resazurin dye based assay; assay type: functional, organism-based; settings: IRHOD/CO/2008/SN3 DTU 1, 24 h; method in brief: as §4
# [16] = Selectivity index, ratio of IC50 for African green monkey Vero cells to IC50 for Trypanosoma cruzi MHOM/Pe/2011/Arequipa DTU 5 amastigotes infected in African green monkey Vero cells; assay type: toxicity; settings: read-out: Ratio IC50; method in brief: as §2
# [17] = Selectivity index, ratio of IC50 for African green monkey Vero cells to IC50 for Trypanosoma cruzi MHOM/Pe/2011/Arequipa DTU 5 trypamastigotes derived from infected Balb/c albino mouse; assay type: toxicity; settings: read-out: Ratio IC50; method in brief: as §2
# [18] = Selectivity index, ratio of IC50 for African green monkey Vero cells to IC50 for Trypanosoma cruzi IRHOD/CO/2008/SN3 DTU 1 amastigotes infected in African green monkey Vero cells; assay type: toxicity; settings: read-out: Ratio IC50; method in brief: as §2
# [19] = Selectivity index, ratio of IC50 for African green monkey Vero cells to IC50 for Trypanosoma cruzi IRHOD/CO/2008/SN3 DTU 1 trypamastigotes derived from infected Balb/c albino mouse; assay type: toxicity; settings: read-out: Ratio IC50; method in brief: as §2
SMILES,IC50 [1] [µM],IC50 [2] [µM],IC50 [3] [µM],IC50 [4] [µM],selectivity ratio [5],selectivity ratio [6],selectivity ratio [7],IC50 [8] [µM],IC50 [9] [µM],selectivity ratio [10],selectivity ratio [11],IC50 [12] [µM],IC50 [13] [µM],IC50 [14] [µM],IC50 [15] [µM],selectivity ratio [16],selectivity ratio [17],selectivity ratio [18],selectivity ratio [19]
O=C(CCN1CCN(c2ccc([N+](=O)[O-])cc2)CC1)c1ccc(F)c(Br)c1,36.5,37.5,19.1,256,7,6.8,13.4,38.7,32.1,6.6,8,–,–,–,–,–,–,–,–
O=C(CCN1CCN(c2ccc(F)cc2)CC1)c1ccc(F)c(F)c1,21.4,37.6,65.5,385,18,10.3,5.9,–,–,–,–,28.3,31.6,51.1,42.2,13.6,12.2,7.5,9.1
Cc1ccc(C(=O)CCN2CCN(c3ccc(F)cc3)CC2)cc1,43.5,78.8,25,55.4,1.3,0.7,2.2,–,–,–,–,–,–,–,–,–,–,–,–
Cc1ccc(C(=O)CCN2CCN(c3ccc([N+](=O)[O-])cc3)CC2)cc1,28.4,18.2,46.2,235,8.3,12.9,5.1,–,–,–,–,–,–,24,25.3,–,–,9.8,9.3
COc1ccc(C(=O)CCN2CCN(Cc3cccc(C)c3)CC2)cc1OC,19.4,24.1,28.4,52,2.7,2.2,1.8,–,–,–,–,–,–,–,–,–,–,–,–
O=C(CCN1CCN(c2ccc(Cl)cc2)CC1)c1ccc(F)c(F)c1,15.4,13.7,46.2,86.2,5.6,6.3,1.9,–,–,–,–,–,–,–,–,–,–,–,–
O=C(CCN1CCN(c2ccc(F)cc2)CC1)c1ccc(C(F)(F)F)cc1,36.9,66.4,60.3,28.5,0.8,0.4,0.5,–,–,–,–,–,–,–,–,–,–,–,–
O=C(CCN1CCN(c2ccc(Cl)cc2)CC1)c1ccc(F)c(Cl)c1,45.5,29.5,29.1,114,2.5,3.9,3.9,–,–,–,–,–,–,–,–,–,–,–,–
Cc1ccc(C(=O)CCN2CCN(c3ccc(C(F)(F)F)cc3)CC2)cc1,14.2,17.6,22.5,140,9.8,7.9,6.2,–,–,–,–,–,–,–,–,–,–,–,–
COc1ccc(C(=O)CCN2CCN(c3ccc(C(F)(F)F)cc3)CC2)cc1OC,59,27.8,33.9,242,4.1,8.7,7.2,–,–,–,–,–,–,–,–,–,–,–,–
O=C(CCN1CCN(c2ccc(F)cc2)CC1)c1ccc(F)c(Cl)c1,25.3,41.6,37.1,185,7.3,4.5,5,–,–,–,–,–,–,–,–,–,–,–,–
COc1ccc(C(=O)CCN2CCN(Cc3cccc(F)c3)CC2)cc1OC,49,48,40.8,22.4,0.5,0.5,0.6,–,–,–,–,–,–,–,–,–,–,–,–
O=C(CCN1CCN(c2ccc(C(F)(F)F)cc2)CC1)c1ccc(F)c(Br)c1,46.6,20.8,25.6,66.8,1.4,3.2,2.6,–,–,–,–,–,–,–,–,–,–,–,–
O=C(CCN1CCN(c2ccc(F)cc2)CC1)c1ccc(F)c(Br)c1,38.8,42.4,41.4,352,9.1,8.3,8.5,–,–,–,–,–,–,–,–,–,–,–,–
COc1ccc(N2CCN(CCC(=O)c3ccc(F)cc3)CC2)cc1,24.5,22.2,38.9,31.9,1.3,1.4,0.8,–,–,–,–,–,–,–,–,–,–,–,–
O=C(CCN1CCN(c2ccc(C(F)(F)F)cc2)CC1)c1ccc(F)c(F)c1,33.4,28.8,54.1,14,0.4,0.5,0.3,–,–,–,–,–,–,–,–,–,–,–,–
O=C(CCN1CCN(c2ccc(Cl)cc2)CC1)c1ccc(Br)cc1,42.5,26.4,20.9,52.1,1.2,2,2.5,–,–,–,–,–,–,–,–,–,–,–,–
O=C(CCN1CCN(c2ccc(F)cc2)CC1)c1ccc(Br)cc1,22.5,56.8,49.5,99.5,4.4,1.8,2,–,–,–,–,–,–,–,–,–,–,–,–
